# Data reported in ChEMBL document CHEMBL1949524, “Chiral indolo[3,2-f][3]benzazecine-type dopamine receptor antagonists: synthesis and activity of racemic and enantiopure derivatives” (J Med Chem, 2011).
# Calls of active or inactive are those of the source. No cut-off for these calls is given here.
# How the values were obtained:
# [1] = biological target: D(1B) dopamine receptor (Homo sapiens, UniProt P21918); test: Displacement of [3H]SCH23390 from human dopamine D5 receptor expressed in human HEK293 cells; type: cell-based
# Summary of the method: (§1)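 Radioligand binding at human receptors, with Ki as the read-out. Ki is the mean (±SEM) of two to three experiments, each run in triplicate.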
# [2] = biological target: T1, D(2) dopamine receptor (Homo sapiens, UniProt P14416); test: Displacement of [3H]spiperone from human dopamine D2L receptor expressed in human HEK293 cells; type: cell-based; summary of the method: as §1
# [3] = biological target: T2, D(1A) dopamine receptor (Homo sapiens, UniProt P21728); test: Antagonist activity at human dopamine D1 receptor expressed in HEK293 cells assessed as inhibition of SKF38393-induced Ca2+ influx by fluorescence analysis; type: functional, cell-based
# Summary of the method: (§2)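 HEK293 cells stably expressing the relevant dopamine receptor were loaded with a fluorescent dye and preincubated with rising concentrations of test compound. Agonist was then added: SKF 38393 for D1, quinpirole for D2. Ca2+-induced fluorescence was read on a microplate reader.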
# [4] = biological target: T3, D(4) dopamine receptor (Homo sapiens, UniProt P21917); test: Displacement of [3H]spiperone from human dopamine D4.4 receptor expressed in CHO cells; type: cell-based; summary of the method: as §1
# T3 sequence (P21917 whole entry): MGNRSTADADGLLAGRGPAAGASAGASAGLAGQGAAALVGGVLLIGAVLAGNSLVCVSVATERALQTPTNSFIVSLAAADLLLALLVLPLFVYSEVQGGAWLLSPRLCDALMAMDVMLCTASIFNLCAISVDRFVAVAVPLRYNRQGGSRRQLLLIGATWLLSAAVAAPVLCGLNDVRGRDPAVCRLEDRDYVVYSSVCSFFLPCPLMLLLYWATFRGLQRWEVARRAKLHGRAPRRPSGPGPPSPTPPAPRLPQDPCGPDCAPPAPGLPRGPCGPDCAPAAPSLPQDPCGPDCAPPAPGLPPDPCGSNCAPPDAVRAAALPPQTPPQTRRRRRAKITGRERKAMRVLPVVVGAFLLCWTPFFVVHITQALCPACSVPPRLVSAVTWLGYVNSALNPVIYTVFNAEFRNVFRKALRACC
# [5] = biological target: T2, D(1A) dopamine receptor; test: Displacement of [3H]SCH23390 from human dopamine D1 receptor expressed in human HEK293 cells; type: cell-based; summary of the method: as §1
# [6] = biological target: T1, D(2) dopamine receptor; test: Antagonist activity at human dopamine D2L receptor expressed in HEK293 cells assessed inhibition of as quinpirole-induced Ca2+ influx by fluorescence analysis; type: functional, cell-based; summary of the method: as §2
# [7] = biological target: D(3) dopamine receptor (Homo sapiens, UniProt P35462); test: Displacement of [3H]spiperone from human dopamine D3 receptor expressed in human HEK293 cells; type: cell-based; summary of the method: as §1
# Chain of D(3) dopamine receptor (P35462 whole entry): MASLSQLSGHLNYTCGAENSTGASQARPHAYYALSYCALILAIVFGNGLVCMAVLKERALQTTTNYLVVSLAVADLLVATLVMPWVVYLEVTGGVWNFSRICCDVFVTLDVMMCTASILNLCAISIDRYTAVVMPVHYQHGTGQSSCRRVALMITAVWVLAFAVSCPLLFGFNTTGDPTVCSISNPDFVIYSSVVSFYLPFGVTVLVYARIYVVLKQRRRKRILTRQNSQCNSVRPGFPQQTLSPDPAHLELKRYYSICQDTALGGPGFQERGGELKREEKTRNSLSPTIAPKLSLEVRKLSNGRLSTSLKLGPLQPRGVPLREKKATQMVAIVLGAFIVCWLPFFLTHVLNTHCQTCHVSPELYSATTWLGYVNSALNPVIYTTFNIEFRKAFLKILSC
# T2 sequence (P21728 whole entry): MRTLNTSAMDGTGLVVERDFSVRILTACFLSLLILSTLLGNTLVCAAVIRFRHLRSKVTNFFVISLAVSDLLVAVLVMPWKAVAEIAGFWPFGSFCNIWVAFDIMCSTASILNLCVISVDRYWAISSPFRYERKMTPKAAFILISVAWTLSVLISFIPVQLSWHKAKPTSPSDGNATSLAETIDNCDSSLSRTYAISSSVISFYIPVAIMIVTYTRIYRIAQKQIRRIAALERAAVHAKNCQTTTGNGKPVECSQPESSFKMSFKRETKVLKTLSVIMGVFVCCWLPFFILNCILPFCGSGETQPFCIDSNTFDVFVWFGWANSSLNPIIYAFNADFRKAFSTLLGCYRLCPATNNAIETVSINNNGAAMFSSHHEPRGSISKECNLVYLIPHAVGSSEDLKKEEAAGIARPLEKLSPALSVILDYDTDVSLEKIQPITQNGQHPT
# T1 sequence (P14416 whole entry): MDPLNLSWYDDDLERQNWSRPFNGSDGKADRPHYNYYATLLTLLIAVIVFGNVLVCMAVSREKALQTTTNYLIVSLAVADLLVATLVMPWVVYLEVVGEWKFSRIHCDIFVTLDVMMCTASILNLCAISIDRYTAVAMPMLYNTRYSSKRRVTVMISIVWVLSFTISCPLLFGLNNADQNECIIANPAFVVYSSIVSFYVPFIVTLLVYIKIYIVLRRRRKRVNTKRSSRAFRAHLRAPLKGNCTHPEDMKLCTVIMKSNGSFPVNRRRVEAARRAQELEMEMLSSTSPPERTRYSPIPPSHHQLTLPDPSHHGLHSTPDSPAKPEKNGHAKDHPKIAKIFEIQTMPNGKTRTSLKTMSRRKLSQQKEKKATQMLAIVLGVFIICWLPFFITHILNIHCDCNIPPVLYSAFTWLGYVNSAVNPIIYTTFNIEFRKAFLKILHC
# Chain of D(1B) dopamine receptor (P21918 whole entry): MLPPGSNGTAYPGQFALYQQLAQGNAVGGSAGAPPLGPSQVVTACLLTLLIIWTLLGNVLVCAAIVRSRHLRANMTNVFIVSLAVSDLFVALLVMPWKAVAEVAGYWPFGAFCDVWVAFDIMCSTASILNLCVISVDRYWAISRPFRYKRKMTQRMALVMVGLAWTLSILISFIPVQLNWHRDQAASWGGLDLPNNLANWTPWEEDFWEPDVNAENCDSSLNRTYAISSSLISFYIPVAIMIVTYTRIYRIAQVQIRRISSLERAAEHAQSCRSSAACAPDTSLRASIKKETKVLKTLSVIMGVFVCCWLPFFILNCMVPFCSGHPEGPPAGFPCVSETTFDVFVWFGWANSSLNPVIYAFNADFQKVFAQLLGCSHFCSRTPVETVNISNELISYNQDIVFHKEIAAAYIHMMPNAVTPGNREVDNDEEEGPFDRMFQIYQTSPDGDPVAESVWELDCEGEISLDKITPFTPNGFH
Ki [1] [nM],Ki [2] [nM],inhibition [3],Ki [4] [nM],Ki [5] [nM],inhibition [6],Ki [7] [nM],SMILES
657,> 10000,Active,> 10000,> 10000,Active,> 10000,CN1CCc2ccccc2Cc2[nH]c3ccccc3c2CC1C(=O)O (racemic)
11.4,268,Active,408,10.3,Active,681,CN1CCc2ccccc2Cc2[nH]c3ccccc3c2C[C@@H]1CO
91.4,2920,Active,4860,114,Active,4680,CN1CCc2ccccc2Cc2[nH]c3ccccc3c2C[C@H]1CO
4.4,85.3,Active,64.1,6.1,Active,304,C[C@H]1Cc2c([nH]c3ccccc23)Cc2ccccc2CCN1C
389,> 10000,Active,> 10000,640,Active,> 10000,C[C@@H]1Cc2c([nH]c3ccccc23)Cc2ccccc2CCN1C
